Experimental data published in ChEMBL document CHEMBL3763086, “Salicylanilide N-monosubstituted carbamates: Synthesis and in vitro antimicrobial activity” (2016).
Values after ≈ are worked out from the molar mass of the structure shown.

How the values were obtained:
Assay type in all cases: functional
[1] = test system: Staphylococcus aureus; experiment: Antibacterial activity against Staphylococcus aureus CCM 4516/08 after 24 hrs by microbroth dilution method; details: CCM 4516/08, 24 h
How it was run: (§1)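 Microbroth dilution modified per M07-A07 in Mueller-Hinton broth, pH 7.4 (±0.2). Inoculum in sterile water adjusted to 0.5 McFarland. MIC taken as growth reduction of at least 90% (IC90) versus control, read visually and at 540 nm after 24 and 48 h incubation in the dark.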

[2] = test system: Staphylococcus aureus; experiment: Antibacterial activity against Staphylococcus aureus CCM 4516/08 after 48 hrs by microbroth dilution method; details: CCM 4516/08, 48 h
How it was run: (§2)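 Microdilution broth method modified after M07-A07 in Mueller-Hinton broth adjusted to pH 7.4 (±0.2). Inoculum prepared in sterile water to 0.5 McFarland (1.5 × 10^8 CFU/mL). MIC taken as growth reduction versus control (IC95 per table header), read visually and spectrophotometrically at 540 nm after 24 and 48 h incubation in the dark.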

[3] = test system: Staphylococcus aureus; experiment: Antibacterial activity against methicillin-resistant Staphylococcus aureus H 5996/08 after 24 hrs by microbroth dilution method; details: H 5996/08, 24 h; how it was run: as §2
[4] = test system: Staphylococcus aureus; experiment: Antibacterial activity against methicillin-resistant Staphylococcus aureus H 5996/08 after 48 hrs by microbroth dilution method; details: H 5996/08, 48 h; how it was run: as §2
[5] = test system: Staphylococcus epidermidis; experiment: Antibacterial activity against Staphylococcus epidermidis H 6966/08 after 24 hrs by microbroth dilution method; details: H 6966/08, 24 h; how it was run: as §1
[6] = test system: Staphylococcus epidermidis; experiment: Antibacterial activity against Staphylococcus epidermidis H 6966/08 after 48 hrs by microbroth dilution method; details: H 6966/08, 48 h; how it was run: as §1
[7] = test system: Enterococcus sp.; experiment: Antibacterial activity against Enterococcus sp. J 14365/08 after 24 hrs by microbroth dilution method; details: J 14365/08, 24 h; how it was run: as §1
[8] = test system: Enterococcus sp.; experiment: Antibacterial activity against Enterococcus sp. J 14365/08 after 48 hrs by microbroth dilution method; details: J 14365/08, 48 h; how it was run: as §1
[9] = test system: Escherichia coli; experiment: Antibacterial activity against Escherichia coli CCM 4517 after 24 hrs by microbroth dilution method; details: CCM 4517, 24 h; how it was run: as §1
[10] = test system: Escherichia coli; experiment: Antibacterial activity against Escherichia coli CCM 4517 after 48 hrs by microbroth dilution method; details: CCM 4517, 48 h; how it was run: as §1
[11] = test system: Klebsiella pneumoniae; experiment: Antibacterial activity against Klebsiella pneumoniae D 11750/08 after 24 hrs by microbroth dilution method; details: D 11750/08, 24 h; how it was run: as §1
[12] = test system: Klebsiella pneumoniae; experiment: Antibacterial activity against Klebsiella pneumoniae D 11750/08 after 48 hrs by microbroth dilution method; details: D 11750/08, 48 h; how it was run: as §1
[13] = test system: Klebsiella pneumoniae; experiment: Antibacterial activity against ESBL-positive Klebsiella pneumoniae J 14368/08 after 24 hrs by microbroth dilution method; details: J 14368/08, 24 h; how it was run: as §1
[14] = test system: Klebsiella pneumoniae; experiment: Antibacterial activity against ESBL-positive Klebsiella pneumoniae J 14368/08 after 48 hrs by microbroth dilution method; details: J 14368/08, 48 h; how it was run: as §1
[15] = test system: Candida albicans; experiment: Antifungal activity against Candida albicans ATCC 44859 after 24 hrs by microbroth dilution method; details: ATCC 44859, 24 h
[16] = test system: Candida albicans; experiment: Antifungal activity against Candida albicans ATCC 44859 after 48 hrs by microbroth dilution method; details: ATCC 44859, 48 h
[17] = test system: Candida tropicalis; experiment: Antifungal activity against Candida tropicalis 156 after 24 hrs by microbroth dilution method; details: Candida tropicalis, 156, 24 h
[18] = test system: Candida tropicalis; experiment: Antifungal activity against Candida tropicalis 156 after 48 hrs by microbroth dilution method; details: Candida tropicalis, 156, 48 h
[19] = test system: Pichia kudriavzevii; experiment: Antifungal activity against Candida krusei E28 after 24 hrs by microbroth dilution method; details: E28, 24 h
[20] = test system: Pichia kudriavzevii; experiment: Antifungal activity against Candida krusei E28 after 48 hrs by microbroth dilution method; details: E28, 48 h
[21] = test system: Nakaseomyces glabratus; experiment: Antifungal activity against Candida glabrata 20/I after 24 hrs by microbroth dilution method
[22] = test system: Nakaseomyces glabratus; experiment: Antifungal activity against Candida glabrata 20/I after 48 hrs by microbroth dilution method
[23] = test system: Trichosporon asahii; experiment: Antifungal activity against Trichosporon asahii 1188 after 24 hrs by microbroth dilution method; details: Trichosporon asahii, 1188, 24 h
[24] = test system: Trichosporon asahii; experiment: Antifungal activity against Trichosporon asahii 1188 after 48 hrs by microbroth dilution method; details: Trichosporon asahii, 1188, 48 h
[25] = test system: Lichtheimia corymbifera; experiment: Antifungal activity against Absidia corymbifera 272 after 24 hrs by microbroth dilution method; details: Lichtheimia corymbifera, 272, 24 h
[26] = test system: Lichtheimia corymbifera; experiment: Antifungal activity against Absidia corymbifera 272 after 48 hrs by microbroth dilution method; details: Lichtheimia corymbifera, 272, 48 h
[27] = test system: Trichophyton mentagrophytes; experiment: Antifungal activity against Trichophyton mentagrophytes 445 after 72 hrs by microbroth dilution method; details: Trichophyton mentagrophytes, 445, 72 h
[28] = test system: Trichophyton mentagrophytes; experiment: Antifungal activity against Trichophyton mentagrophytes 445 after 120 hrs by microbroth dilution method; details: Trichophyton mentagrophytes, 445, 120 h

SMILES | MIC [1] [µM] | MIC [2] [µM] | MIC [3] [µM] | MIC [4] [µM] | MIC [5] [µM] | MIC [6] [µM] | MIC [7] [µM] | MIC [8] [µM] | MIC [9] [µM] | MIC [10] [µM] | MIC [11] [µM] | MIC [12] [µM] | MIC [13] [µM] | MIC [14] [µM] | MIC [15] [µM] | MIC [16] [µM] | MIC [17] [µM] | MIC [18] [µM] | MIC [19] [µM] | MIC [20] [µM] | further results
O=C(Nc1ccccc1)Oc1ccc(Cl)cc1C(=O)Nc1ccc(Cl)cc1 | 31.2 (≈ 12.5 µg/mL) | 31.2 (≈ 12.5 µg/mL) | 31.2 (≈ 12.5 µg/mL) | 31.2 (≈ 12.5 µg/mL) | 31.2 (≈ 12.5 µg/mL) | 31.2 (≈ 12.5 µg/mL) | 500 (≈ 201 µg/mL) | 500 (≈ 201 µg/mL) | 500 (≈ 201 µg/mL) | 500 (≈ 201 µg/mL) | 500 (≈ 201 µg/mL) | 500 (≈ 201 µg/mL) | 62.5 (≈ 25.1 µg/mL) | 62.5 (≈ 25.1 µg/mL) | > 125 | > 125 | > 125 | > 125 | 62.5 (≈ 25.1 µg/mL) | 62.5 (≈ 25.1 µg/mL) | MIC [21]: > 125 µM; MIC [22]: > 125 µM; MIC [23]: 62.5 µM (≈ 25.1 µg/mL); MIC [24]: 62.5 µM (≈ 25.1 µg/mL); MIC [25]: > 125 µM; MIC [26]: > 125 µM; MIC [27]: 1.95 µM (≈ 0.782 µg/mL); MIC [28]: 1.95 µM (≈ 0.782 µg/mL)
O=C(NC12CC3CC(CC(C3)C1)C2)Oc1ccc(Cl)cc1C(=O)Nc1ccc(Cl)cc1 | 3.9 (≈ 1.79 µg/mL) | 15.6 (≈ 7.18 µg/mL) | 3.9 (≈ 1.79 µg/mL) | 31.2 (≈ 14.4 µg/mL) | 3.9 (≈ 1.79 µg/mL) | 3.9 (≈ 1.79 µg/mL) | 250 (≈ 115 µg/mL) | 250 (≈ 115 µg/mL) | > 250 | > 250 | > 250 | > 250 | 62.5 (≈ 28.7 µg/mL) | 62.5 (≈ 28.7 µg/mL) | > 250 | > 250 | 250 (≈ 115 µg/mL) | 250 (≈ 115 µg/mL) | 125 (≈ 57.4 µg/mL) | 125 (≈ 57.4 µg/mL) | MIC [21]: > 250 µM; MIC [22]: > 250 µM; MIC [23]: 31.2 µM (≈ 14.4 µg/mL); MIC [24]: 31.2 µM (≈ 14.4 µg/mL); MIC [25]: > 250 µM; MIC [26]: > 250 µM; MIC [27]: 3.9 µM (≈ 1.79 µg/mL); MIC [28]: 3.9 µM (≈ 1.79 µg/mL)
O=C(NCCc1ccccc1)Oc1ccc(Cl)cc1C(=O)Nc1ccc(Cl)cc1 | 3.9 (≈ 1.67 µg/mL) | 15.6 (≈ 6.71 µg/mL) | 3.9 (≈ 1.67 µg/mL) | 15.6 (≈ 6.71 µg/mL) | 3.9 (≈ 1.67 µg/mL) | 15.6 (≈ 6.71 µg/mL) | 500 (≈ 215 µg/mL) | 500 (≈ 215 µg/mL) | 125 (≈ 53.7 µg/mL) | 500 (≈ 215 µg/mL) | 500 (≈ 215 µg/mL) | 500 (≈ 215 µg/mL) | 31.2 (≈ 13.4 µg/mL) | 31.2 (≈ 13.4 µg/mL) | > 500 | > 500 | > 500 | > 500 | > 500 | > 500 | MIC [21]: > 500 µM; MIC [22]: > 500 µM; MIC [23]: > 500 µM; MIC [24]: > 500 µM; MIC [25]: > 500 µM; MIC [26]: > 500 µM; MIC [27]: 1.95 µM (≈ 0.837 µg/mL); MIC [28]: 1.95 µM (≈ 0.837 µg/mL)
